The test system of data set [1] is Lewis lung carcinoma cell line. Put plainly: Antitumor activity against mouse LLC cells xenografted in C57BL/6 mouse assessed as decrease in tumor volume at 13.7 umol/kg, iv administered on day 4 and day 11 after tumor transplantation measured on day 17. It counts as functional. The method, boiled down: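 Murine LLC tumours grown subcutaneously in mice. Two iv injections on days 4 and 11 after transplantation: doxorubicin 2 × 13.7 μmol/kg, glucuronide prodrugs 2 × 43.6 μmol/kg. T/C = mean relative tumour volume of treated group / mean relative tumour volume of control group. Minimal T/C reported with the day it was reached; 8 mice per group.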

The test system of a further data set is MDA-MB-231. The data set is described as follows: Antiproliferative activity against human MDA-MB-231 cells after 48 hrs by XTT assay. It counts as functional, cell-based. As to conditions: MDA-MB-231, 48 h. Put shortly: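 Human MDA-MB-231 tumour cells were exposed to drug for 48 h, with or without β-glucuronidase added to the culture medium. Viability read-out gave IC50 in nM. Highest prodrug concentration tested was 2 μM.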
On the technique in general: Formazan colour is commonly taken as a measure of viable cells.

Data set [2] deals with Mus musculus. The data set is described as follows: Nephrotoxicity in C57BL/6 mouse xenografted with mouse LLC cells at 13.7 umol/kg, iv administered on day 4 and day 11 after tumor transplantation measured on day 17 by hematoxylin eosin staining method. The format is toxicity, organism-based. As to conditions: in vivo. Put shortly:
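Kidneys from LLC-bearing mice dosed iv on days 4 and 11 were sectioned and stained with hematoxylin eosin. Renal tissue examined microscopically alongside untreated controls.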

A short description of data set [3]: Antiproliferative activity against human U87MG cells after 48 hrs by XTT assay. It counts as functional, cell-based, U-87MG ATCC. Conditions: U-87 MG. The method, boiled down: (§1)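 Human H290, MDA-MB-231 and U87-MG and murine LLC tumour cell lines treated 48 h, with or without β-glucuronidase in the culture medium. IC50 derived from cell viability assays; highest tested dose 2 μM.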

The subject of data set [4] is Lewis lung carcinoma cell line. The data set is described as follows: Antiproliferative activity against mouse LLC cells after 48 hrs by XTT assay. It counts as functional, cell-based. The method, boiled down:
as §1

Data set [5] relates to Mus musculus. The data set is described as follows: Toxicity in C57BL/6 mouse xenografted with mouse LLC cells assessed as change in body weight at 13.7 umol/kg, iv administered on day 4 and day 11 after tumor transplantation measured on day 17. The format is organism-based. As to conditions: in vivo. The method, boiled down:
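Subcutaneous murine LLC-bearing mice given two iv doses on days 4 and 11 after transplantation: 2 × 13.7 μmol/kg doxorubicin or 2 × 43.6 μmol/kg prodrug. Body weight change (%) and mortality recorded, 8 mice per group.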

Data set [6] in a line: Antiproliferative activity against human NCI-H290 cells after 48 hrs by XTT assay. The format is functional, cell-based. Conditions: NCI-H290, 48 h. Put shortly: as §1

The structures appear in SMILES notation.

Consider `COc1cccc2c1C(=O)c1c(O)c3c(c(O)c1C2=O)C[C@@](O)(C(=O)CO)C[C@@H]3O[C@H]1C[C@H](N)[C@H](O)[C@H](C)O1` [DOXORUBICIN], for which the T/C (in general, the ratio of treated to control) in data set [1] came to 31%. Further, the half-inhibitory concentration (IC50) – broadly, the concentration needed to halve the response being measured – amounted to 340 nM with MDA-MB-231, 790 nM in data set [3], 207 nM in data set [4] and 320 nM in data set [6]. For the same molecule, the Activity result in the data set on Mus musculus [2] is reported as “Toxic”; in the data set on Mus musculus [5], -21%.

The record behind these values is ChEMBL document CHEMBL2057162, “Synthesis and antitumor efficacy of a β-glucuronidase-responsive albumin-binding prodrug of doxorubicin” (J Med Chem, 2012).
